ChEMBL document CHEMBL1153411, “Comparing anti-HIV, antibacterial, antifungal, micellar, and cytotoxic properties of tricarboxylato dendritic amphiphiles” (Bioorg Med Chem, 2009)
In brackets after ≈: the same amount, converted by molar mass.

Legend:
Neisseria gonorrhoeae = assay: Antibacterial activity against Neisseria gonorrhoeae ATCC 31426 after 4 days by broth microdilution method; assay type: functional; details: ATCC 31426, 96 h
In short: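 Strain ATCC 31426 from chocolate agar (1% hemoglobin) colonies, grown 4 d in GC broth at 37 °C in an anaerobic jar with CO2 generator. Cells taken up in buffered saline gelatin and allowed to settle 4 h. Broth microdilution over 6.25 mg/mL down to 0.55 µg/mL. Plates incubated 4 d at 37 °C, in triplicate. MIC is the lowest concentration giving prominent visible decrease in turbidity; ±1 twofold dilution.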

[1] = test system: Lactiplantibacillus plantarum; assay: Antibacterial activity against Lactobacillus plantarum; assay type: functional
In short: (§1)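 Whole-cell growth-inhibition assays against L. plantarum or C. albicans, compounds added from aqueous triethanolamine stocks. Activity expressed as MIC99, the concentration giving complete inhibition of growth. Error ±1 twofold dilution.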

[2] = Ratio of EC50 for human HeLa cells to EC50 for HIV1 3B infected in human HeLa cells
[3] = Cytotoxicity against human epithelial cells by MTT assay; assay type: cell-based; details: Epithelial cell
In short: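 Same HeLa cells and same conditions as the infection assay, on a separate plate without virus. Viability measured by MTT reduction. EC50 by linear regression; SD ±10%.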

[4] = Slope of log critical micelle concentration versus chain length n in aqueous potassium hydroxide by conductivity measurement; details: buffer
[5] = Critical micelle concentration in aqueous potassium hydroxide by conductivity measurement; assay type: physicochemical; details: buffer
In short: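 Measured in potassium hydroxide solutions at high pH so that only the trianion is present. Solutions stirred during conductivity measurement. CMC taken by least-squares fits of the linear portions of conductivity-versus-concentration plots on either side of the break.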

[6] = Critical micelle concentration in aqueous triethanalamine using drop shape analysis by surface tension measurement; assay type: physicochemical; details: buffer
In short: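 Surface tension from pendent drops on an 18-gauge needle in triethanolamine/water 0.9% (wt/vol), with solution pH 8.0–9.5. Drop kept in a cuvette holding aqueous triethanolamine to maintain humidity, and camera magnification calibrated from needle tip width. CMC from the break in surface tension versus log concentration.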

Candida albicans = assay: Antifungal activity against Candida albicans; assay type: functional; in short: as §1
[7] = Critical micelle concentration in aqueous triethanalamine at pH 8.0 to 9.5 by fluorescence spectra measurement; details: buffer
[8] = test system: Human immunodeficiency virus 1; assay: Antiviral activity against HIV1 3B with X4 trophism infected in human HeLa cells after 2 hrs by beta-galactosidase reporter gene assay; assay type: functional, organism-based; details: Human immunodeficiency virus 1, 3B
In short: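 CD4+, LTR-driven β-galactosidase HeLa cells exposed 2 h to HIV-1 IIIB plus serial compound dilutions. Virus and compound then washed out and cells cultured 48 h in RPMI 1640/10% FBS at 37 °C, 5% CO2. Lysate β-galactosidase measured by chemiluminescence, with virus-only wells as 100% infection. EC50 by linear regression; SD ±10%.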

[9] = Critical micelle concentration in aqueous triethanalamine at pH 6.4 by fluorescence spectra measurement; assay type: physicochemical
In short: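 Measured in triethanolamine/water 0.9% (wt/vol) with pH adjusted to 7.4 or 6.4, using pyrene as micelle probe. Mixtures shaken at least 24 h. Excitation 334 nm, bandpasses 5/2.5 nm. CMC from emission intensities of the I1 (373 nm) and I3 (384 nm) peaks.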

[10] = Safety ratio of critical micelle concentration in aqueous triethanalamine at pH 7.4 to MIC99 for Candida albicans; assay type: toxicity; details: aqueous triethanolamine
[11] = Safety index, ratio of EC50 for human epithelial cells to MIC99 for Candida albicans; assay type: toxicity, cell-based, Epithelial cell
[12] = Safety ratio of critical micelle concentration in aqueous potassium hydroxide to MIC99 for Candida albicans; assay type: toxicity; details: buffer
[13] = Solubility of compound in phosphate buffer at pH 7.2; assay type: physicochemical
[14] = Solubility of compound in triethanolamine solution; assay type: physicochemical

MIC99 (Neisseria gonorrhoeae) | slope of logCMC vs n [4] | CMC [5] | CMC [6] | MIC99 (Candida albicans) | CMC [7] | EC50 [8] | CMC [9] | solubility [13] | solubility [14] | Structure (SMILES) | MIC99 [1] | Ratio EC50 [2] | EC50 [3] | selectivity ratio [10] | selectivity ratio [11] | Ratio [12]
130 µM (≈ 70.6 µg/mL) | -0.3 | 330 µM | 2200 µM | 1400 µM (≈ 760 µg/mL) | 2300 µM | 240 µM | – | – | – | CCCCCCCCCCCCCCCCCCNC(=O)NC(CCC(=O)O)(CCC(=O)O)CCC(=O)O | 1400 µM (≈ 760 µg/mL) | 1.2 | 280 µM | – | – | –
120 µM (≈ 71.9 µg/mL) | -0.3 | 40 µM | 340 µM | 2700 µM (≈ 1620 µg/mL) | 400 µM | 120 µM | – | – | – | CCCCCCCCCCCCCCCCCCCCCCNC(=O)NC(CCC(=O)O)(CCC(=O)O)CCC(=O)O | 940 µM (≈ 563 µg/mL) | 2.2 | 260 µM | – | – | –
2800 µM (≈ 1440 µg/mL) | -0.3 | 2300 µM | 4900 µM | 47 µM (≈ 24.2 µg/mL) | 7100 µM | 180 µM | 480 µM | – | – | CCCCCCCCCCCCCCCCNC(=O)NC(CCC(=O)O)(CCC(=O)O)CCC(=O)O | 6000 µM (≈ 3090 µg/mL) | 1.9 | 350 µM | 83 | 7 | 49
120 µM (≈ 68.5 µg/mL) | -0.3 | 120 µM | 1400 µM | 2800 µM (≈ 1600 µg/mL) | 1300 µM | 130 µM | – | – | – | CCCCCCCCCCCCCCCCCCCCNC(=O)NC(CCC(=O)O)(CCC(=O)O)CCC(=O)O | 1400 µM (≈ 799 µg/mL) | 1.6 | 210 µM | – | – | –
12000 µM (≈ 5840 µg/mL) | -0.3 | 8400 µM | – | 1600 µM (≈ 779 µg/mL) | – | 270 µM | – | – | – | CCCCCCCCCCCCCCNC(=O)NC(CCC(=O)O)(CCC(=O)O)CCC(=O)O | 6400 µM (≈ 3110 µg/mL) | 1.1 | – | – | – | –
2700 µM (≈ 1390 µg/mL) | -0.175 | 71 µM | 11000 µM | 280 µM (≈ 144 µg/mL) | 11000 µM | – | – | – | – | CCCCCCCCCCCCCCCCCC(=O)NC(CCC(=O)O)(CCC(=O)O)CCC(=O)O | 540 µM (≈ 277 µg/mL) | – | – | – | – | –
120 µM (≈ 72 µg/mL) | – | – | 320 µM | 1300 µM (≈ 780 µg/mL) | 330 µM | 110 µM | – | – | – | CCCCCCCCCCCCCCCCCCCCCCOC(=O)NC(CCC(=O)O)(CCC(=O)O)CCC(=O)O | 1300 µM (≈ 780 µg/mL) | 3.3 | 360 µM | – | – | –
12000 µM (≈ 5490 µg/mL) | -0.175 | 3500 µM | – | 610 µM (≈ 279 µg/mL) | – | 740 µM | – | – | – | CCCCCCCCCCCCCC(=O)NC(CCC(=O)O)(CCC(=O)O)CCC(=O)O | 610 µM (≈ 279 µg/mL) | – | 300 µM | – | – | –
12000 µM (≈ 5830 µg/mL) | -0.175 | 1500 µM | 17000 µM | 290 µM (≈ 141 µg/mL) | 18000 µM | 230 µM | – | 6900 µM (≈ 3350 µg/mL) | – | CCCCCCCCCCCCCCCC(=O)NC(CCC(=O)O)(CCC(=O)O)CCC(=O)O | 570 µM (≈ 277 µg/mL) | 4 | 940 µM | – | – | –
120 µM (≈ 68.4 µg/mL) | -0.175 | 13 µM | 2000 µM | 7.7 µM (≈ 4.39 µg/mL) | 1500 µM | 130 µM | 150 µM | 79 µM (≈ 45 µg/mL) | > 22000 µM | CCCCCCCCCCCCCCCCCCCCCC(=O)NC(CCC(=O)O)(CCC(=O)O)CCC(=O)O | 490 µM (≈ 279 µg/mL) | – | 250 µM | 52 | 32 | 1.7
580 µM (≈ 283 µg/mL) | – | – | – | 1600 µM (≈ 780 µg/mL) | – | 370 µM | – | – | – | CCCCCCCCCCCCCCOC(=O)NC(CCC(=O)O)(CCC(=O)O)CCC(=O)O | 6400 µM (≈ 3120 µg/mL) | 1.7 | 620 µM | – | – | –
130 µM (≈ 70.4 µg/mL) | -0.175 | 34 µM | 3000 µM | 16 µM (≈ 8.67 µg/mL) | 3200 µM | 170 µM | – | – | – | CCCCCCCCCCCCCCCCCCCC(=O)NC(CCC(=O)O)(CCC(=O)O)CCC(=O)O | 520 µM (≈ 282 µg/mL) | – | 340 µM | 10 | 21 | 2
280 µM (≈ 144 µg/mL) | – | – | 6800 µM | 47 µM (≈ 24.2 µg/mL) | 6400 µM | 170 µM | – | – | – | CCCCCCCCCCCCCCCCOC(=O)NC(CCC(=O)O)(CCC(=O)O)CCC(=O)O | 6000 µM (≈ 3090 µg/mL) | 2.6 | 440 µM | – | – | –
65 µM (≈ 35.3 µg/mL) | – | – | 2800 µM | 180 µM (≈ 97.9 µg/mL) | 2700 µM | 130 µM | – | – | – | CCCCCCCCCCCCCCCCCCOC(=O)NC(CCC(=O)O)(CCC(=O)O)CCC(=O)O | 1400 µM (≈ 761 µg/mL) | 2.7 | 350 µM | – | – | –
120 µM (≈ 68.6 µg/mL) | – | – | 500 µM | 1400 µM (≈ 801 µg/mL) | 800 µM | 130 µM | – | – | – | CCCCCCCCCCCCCCCCCCCCOC(=O)NC(CCC(=O)O)(CCC(=O)O)CCC(=O)O | 1400 µM (≈ 801 µg/mL) | 2.2 | 280 µM | – | – | –
